Screens deposited in PubChem BioAssay by The Scripps Research Institute Molecular Screening Center.
MsrA inh: bovine MsrA enzyme inhibitors, primary screen, biochemical, absorbance, HTS | Methionine sulfoxide reductase A (Bos taurus) | purified bovine MsrA, absorbance read-out | inhibition, % at 15.5 µM | 360,000 compounds, 0.75% hits | AID 651718, 2012;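 further: 0% = vehicle wells with enzyme and 100% = reference inhibitor wells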
MsrA act: bovine MsrA enzyme activators, primary screen, biochemical, absorbance, HTS; purified bovine MsrA, absorbance read-out; activation, % at 10.6 µM; 360,000 compounds, 0.3% hits; in the data active means activation above about 7.5%;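 further: 0% = vehicle and 100% = reference activator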
ARFGAP1 inhibitor: inhibitors of rat ARFGAP1 GAP activity, primary screen, biochemical, fluorescence polarization, GDP tracer | ADP-ribosylation factor GTPase-activating protein 1 (Rattus norvegicus), Q62848 | Arfgap1-stimulated ARF1 GTP hydrolysis, GDP FP detection | inhibition, % at 16.5 µM | 360,000 compounds, 0.26% hits | AID 651572, 2012;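 active means inhibition above a per-plate limit, mean inhibition of low control wells plus 3 SD, cut at about 25% in these data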;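 further: 0% = DMSO wells with enzyme and 100% = wells lacking Arfgap1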
Target sequence (Q62848 1-136 limits assumed): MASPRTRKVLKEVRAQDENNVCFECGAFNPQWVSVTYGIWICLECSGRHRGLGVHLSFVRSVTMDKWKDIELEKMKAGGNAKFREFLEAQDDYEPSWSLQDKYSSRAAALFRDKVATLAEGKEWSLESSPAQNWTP
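Material: truncated rat Arfgap1 GAP domain; Incubation: compound-enzyme preincubation 20 min, reaction 120 min, detection 60 min, 25 °C; Read-out: percent inhibition of Arfgap1-stimulated GTP hydrolysis; Technique: FP, GDP Alexa 633 tracer displaced from anti-GDP antibody, 620/688 nm; Controls: No-Arfgap1 wells (100%) versus DMSO full-reaction wells (0%); Replication: single well per compound.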
ASAP1 inh: inhibitors of human ASAP1 ArfGAP activity, primary screen, biochemical, fluorescence polarization; Arf-GAP with SH3 domain, ANK repeat and PH domain-containing protein 1 (Homo sapiens), …; ASAP1-stimulated ARF1 GTP hydrolysis, GDP FP detection; inhibition, % at 16.5 µM; 360,000 compounds, 0.19% hits; in the data active means inhibition above about 25%;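 further: 0% = vehicle with enzyme and substrate and 100% = no enzyme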
Target sequence (Q9ULH1 325-724 limits assumed): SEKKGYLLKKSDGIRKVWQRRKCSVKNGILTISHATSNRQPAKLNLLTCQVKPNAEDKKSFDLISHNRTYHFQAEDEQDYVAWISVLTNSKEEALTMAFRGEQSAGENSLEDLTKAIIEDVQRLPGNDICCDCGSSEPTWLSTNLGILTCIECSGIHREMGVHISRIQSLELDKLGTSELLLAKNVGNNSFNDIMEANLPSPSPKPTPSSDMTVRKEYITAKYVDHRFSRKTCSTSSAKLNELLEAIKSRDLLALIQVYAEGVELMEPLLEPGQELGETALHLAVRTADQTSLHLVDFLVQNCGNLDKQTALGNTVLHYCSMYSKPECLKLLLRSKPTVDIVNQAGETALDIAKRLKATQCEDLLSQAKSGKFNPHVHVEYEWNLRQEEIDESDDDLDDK
ASAP1 GAP conf: ASAP1 GAP activity inhibitors, confirmation, biochemical, fluorescence polarization, human, triplicate; 620 compounds, 37% hits; inhibition, % at 16.5 µM; shares compounds with ASAP1 inh; ASAP1-stimulated Arf1 GTPase, GDP fluorescence polarization; AID 624431, 2012;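 active means mean inhibition over triplicates exceeds the hit threshold derived for the earlier primary screening run, cut at about 25% in these data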
ARFGAP1 confirm: ARFGAP1 inhibitor hit confirmation, biochemical, fluorescence polarization, triplicate; shares compounds with ARFGAP1 inhibitor; ARFGAP1-stimulated ARF1 GTP hydrolysis, GDP tracer FP; inhibition, % at 16.5 µM; 890 compounds, 30% hits; AID 651608, 2012;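 active means average inhibition over triplicates above the hit cutoff set in the earlier primary screen, cut at about 25% in these data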;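 further: 0% = Arfgap1 plus ARF1-GTP with DMSO and 100% = wells lacking Arfgap1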
MsrA inh confirm: bovine MsrA inhibitors, retest, confirmation, biochemical, absorbance, HTS; shares compounds with MsrA inh; purified bovine MsrA, absorbance read-out; inhibition, % at 15.5 µM; 2,300 compounds, 41% hits;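 further: coupled to thioredoxin reductase with NADPH and selenocystamine and DMSO as substrate; 0% = vehicle only and 100% = full effect of reference inhibitor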
An asterisk follows results filed as active; · = not tested or not shown; + = active, no number. Shown are actives, neighbours in structure and some others; about 1.4% of the full set was active somewhere. Unless noted, no stated cut-off is given here; in the data, active means inhibition above about 4.5%; inactive means the rest.

SMILES	MsrA inh	MsrA act	ARFGAP1 inhibitor	ASAP1 inh	ARFGAP1 confirm	others
CC(=O)c1ccc(-c2cnc3c(NC=O)cc(-c4ccc(N5CCN(C)CC5)cc4)cn23)cc1	1.5	-3.5	62.6*	81.3*	139.4*	ASAP1 GAP conf=154.6*
N/C(=N\N=C\c1ccc(O)c(O)c1)c1nonc1N	3.9	-2.5	16.3	5.1	·
O=C(Nc1nnc(Cc2ccc([N+](=O)[O-])cc2)s1)Nc1ccccc1F	-0.2	-0.4	60.2*	-2.9	19.0
COc1ccc(N2CCN(C(=S)NCc3ccccc3)CC2)cc1	1.0	-1.3	38.3*	37.4*	6.4	ASAP1 GAP conf=7.4
O=C1C(N2CCOCC2)=C(n2nnc3ccccc32)C(=O)c2ccccc21	70.7*	-6.4	30.8*	44.4*	3.5	ASAP1 GAP conf=9.7;MsrA inh confirm=69.0*
CCOC(=O)c1cc2c(=Cc3ccc(N(C)C)cc3)c3ccccc3n2[n+]1C	5.0*	-4.8	28.6*	20.9	-5.5	MsrA inh confirm=0.0
CCCCC1CN2CCc3c([nH]c4ccccc34)C2(C)C1 (configuration not stated)	-1.6	0.4	3.0	0.2	·
COc1ccc(/C=N\NC(=O)c2ccc([N+](=O)[O-])cc2)cc1COc1c(F)c(F)cc(F)c1F	1.1	-3.8	81.6*	51.7*	98.8*	ASAP1 GAP conf=58.4*
COc1ccc(-c2nc(CS(=O)(=O)CC(=O)Nc3cccc(C(C)=O)c3)c(C)o2)cc1	-0.5	-3.4	26.5*	15.8	12.1
N#CC1C(=O)Nc2cccnc21 (configuration not stated)	-0.2	-3.8	28.5*	30.2*	-2.1	ASAP1 GAP conf=1.2
O=C(NC1CC2CCCC(C1)N2C(=O)Nc1ccccc1F)C1CC1 (configuration not stated)	-0.2	-1.7	5.6	7.4	·
O=[N+]([O-])c1ccc2[nH]cc(S(=O)(=O)N3CCN(c4cccc(Cl)c4)CC3)c2c1	1.6	-1.7	9.7	3.1	·
COc1ccc(/C=N/NC(=O)c2cc(OC)c(OC)c(OC)c2)cc1CN1CCc2cc(OC)c(OC)cc2C1C (configuration not stated)	1.2	-0.7	12.9	0.1	·
O=C(/C=C/c1ccco1)Nc1ccc(-c2nc3ccccc3[nH]2)cc1	0.7	-3.0	87.7*	28.1*	139.1*	ASAP1 GAP conf=70.8*
COc1ccc(-n2nnnc2C(c2ccccc2)N2CCN(C/C=C/c3ccccc3)CC2)cc1 (configuration not stated)	0.1	-12.1	4.4	-5.4	·
c1ccc(-c2nc(N3CCOCC3)sc2-c2ccccc2)cc1	0.5	-1.1	1.8	-0.2	·
CC(=O)Nc1cc(-c2ccc(N3CCN(C)CC3)cc2)cn2c(-c3cccc(C(C)=O)c3)cnc12	1.8	-1.1	37.5*	53.6*	81.8*	ASAP1 GAP conf=94.6*
Cc1ccc(C(=O)c2c3ccc([N+](=O)[O-])cc3[n+]([O-])n2CCCN)cc1	0.8	-0.9	11.3	4.7	·
CCSCCOC(=O)C1=C(C)NC(=O)NC1c1cccc(OC)c1OC (configuration not stated)	-0.7	-2.3	26.2*	1.4	1.0
O=C(CSc1ccccc1)Nc1nc2ccccc2[nH]1	-0.8	-2.1	9.6	-7.6	·
COc1cccc(-c2nnc3sc(-c4ccccn4)nn23)c1	-0.7	-10.3	41.1*	23.5	45.2*
Cc1ccc2cc3cc(C(=O)NCc4ccc5c(c4)OCO5)oc3nc2c1	0.1	-0.1	67.6*	54.1*	109.5*	ASAP1 GAP conf=27.9*
O=C(NCc1ccncc1)Nc1ccc(Cc2ccc(NC(=O)NCc3ccncc3)cc2)cc1	0.9	2.1	27.1*	-1.8	56.5*
CCc1ccc[n+](-c2[nH]c(=O)sc2/C=N/N=C(\[O-])c2ccncc2)c1	2.8	-6.0	-5.8	5.1	·
COc1cccc(OC)c1C(=O)Nc1ccc(S(=O)(=O)Nc2ncccn2)cc1	-1.1	-7.5	27.8*	5.7	8.6
SMILES	MsrA inh	MsrA act	ARFGAP1 inhibitor	ASAP1 inh	ARFGAP1 confirm	others
O=C1C(Cl)=C(NCCc2ccccc2)C(=O)c2ccccc21	-0.2	1.4	18.5	29.6*	·	ASAP1 GAP conf=6.1
O=C1C(Cl)=C(Nc2ccccc2)C(=O)c2ccccc21	0.7	-0.4	2.3	1.4	·
COC(=O)c1ccc(C(=O)Nc2ccc3c(c2)C(=O)NC3=O)cc1	0.1	-6.0	23.3	13.8	·
Cc1csc(NC(=O)C2(C)CCN2C(=O)C(C)C)c1C#N (configuration not stated)	·	-1.4	·	·	·
Cc1cc2oc3ccc(NCCCn4ccnc4)cc3c(=O)c2cc1C	-1.2	-1.5	114.9*	78.7*	+	ASAP1 GAP conf=127.3*
O=C(NN=Cc1ccc2c(c1)OCO2)NN=Cc1ccc2c(c1)OCO2	3.2	-4.2	30.7*	33.9*	61.5*	ASAP1 GAP conf=71.6*
COc1ccc(CCC(=O)Nc2ccc(OC)c(S(=O)(=O)N3CCCCC3)c2)cc1	-0.4	-5.1	-5.7	9.8	·
CC1(C)Cc2c(sc3nc(-c4ccccc4)n(N)c(=O)c23)CO1	1.0	-4.3	10.0	14.6	·
Cc1ccc(SCC(=O)OCC(=O)NCc2cccs2)cc1	0.1	-3.8	-3.3	11.4	·
CCOC(=O)Cc1cc(=O)c2cc(C)ccc2[nH]1	0.6	-4.7	39.0*	1.4	-2.8
Cc1cc(C)nc(N/N=C/c2ccco2)n1	3.9	-3.1	-6.2	-3.0	·
Cc1nnc(SCc2nc3sc4c(c3c(=O)[nH]2)CCCC4)[nH]c1=O	-0.1	-9.9	1.1	-15.2	·
CCOC(=O)c1c(NC(=O)C[n+]2ccc(N(C)C)cc2)sc(C)c1C	-0.5	-1.6	25.1*	13.7	6.6
Cn1c(=O)n(CCOc2ccc(Cl)cc2Cl)c2ccccc21	-0.2	-11.7	30.3*	40.1*	43.8*	ASAP1 GAP conf=47.5*
COc1ccc(C(=O)C(=O)c2ccc(OCCO)cc2)cc1	0.8	-9.7	1.3	5.8	·
CCn1c(SCC(=O)N(C)CC(=O)Nc2ccc(F)c(F)c2F)nnc1-c1ccco1	0.5	-2.6	-0.8	4.5	·
O=C(N/N=C/c1c[nH]c2ccccc12)c1cccc(O)c1	4.3	-2.6	-7.5	-5.2	·
CCN(CC)S(=O)(=O)c1ccc(NC(=O)Nc2cccc(C(F)(F)F)c2)cc1	0.5	-5.9	20.0	4.6	·
